From PubChem
An excerpt weighted towards active compounds, which were near 1.8% of everything screened.
E coli Lon inh: inhibits E. coli Lon protease. purified E. coli Lon protease, fluorescence polarization. P0A9M0. 360,000 compounds, 0.42% hits. inhibition, % at 7.94 µM; in the data active = inhibition above about 13%, passing the limit was not always enough;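 note: 0% = enzyme with probe and DMSO and 100% = no enzyme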
PREPL inhibitor: inhibitors of human prolyl oligopeptidase-like enzyme PREPL. recombinant PREPL, fluorescence polarization activity-based probe. inhibition, % at 5.96 µM. 320,000 compounds, 0.68% hits. AID 2751;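 note: 0% = enzyme with DMSO and 100% = wells lacking enzyme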
Target sequence (Q4J6C6 whole entry, looked up): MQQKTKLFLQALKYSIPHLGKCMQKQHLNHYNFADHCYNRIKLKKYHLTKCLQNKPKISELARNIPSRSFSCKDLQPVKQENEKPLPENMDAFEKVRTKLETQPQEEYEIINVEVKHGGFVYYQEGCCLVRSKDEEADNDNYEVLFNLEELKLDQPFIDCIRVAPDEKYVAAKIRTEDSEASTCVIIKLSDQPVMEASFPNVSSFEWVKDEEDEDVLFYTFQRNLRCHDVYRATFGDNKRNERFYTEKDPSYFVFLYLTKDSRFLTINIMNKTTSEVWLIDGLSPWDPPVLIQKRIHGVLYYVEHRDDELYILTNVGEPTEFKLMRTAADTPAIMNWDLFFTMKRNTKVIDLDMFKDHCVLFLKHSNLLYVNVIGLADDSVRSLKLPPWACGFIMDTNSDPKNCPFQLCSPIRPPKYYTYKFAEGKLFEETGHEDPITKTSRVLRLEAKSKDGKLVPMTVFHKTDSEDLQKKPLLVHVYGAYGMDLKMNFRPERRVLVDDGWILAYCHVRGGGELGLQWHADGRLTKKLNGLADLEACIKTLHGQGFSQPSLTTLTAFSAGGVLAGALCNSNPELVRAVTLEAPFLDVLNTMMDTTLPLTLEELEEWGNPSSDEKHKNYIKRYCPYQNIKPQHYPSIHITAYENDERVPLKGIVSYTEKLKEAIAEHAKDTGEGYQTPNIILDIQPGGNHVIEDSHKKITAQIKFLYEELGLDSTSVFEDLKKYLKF
SKN-1 block: C. elegans SKN-1 inhibition | C. elegans VP596 Pgst-4::GFP/RFP ratio, acrylamide-induced, 24 h | inhibition, % at 21.8 µM | 360,000 compounds, 0.49% hits;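 active = interference check ratio from 0.5 to 1.5 plus GFP to RFP signal ratio inhibition reaching or exceeding a fixed threshold, cut at about 30% in these data, passing the limit was not always enough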
MT1-MMP act inh: MT1-MMP (human) activation inhibition. GFP/RFP ratio change, % at 20 µM. AID 651647. P50281. HT1080 RFP-PRO-GFP cells, GFP/RFP ratio fluorescence, overnight; percent of plate control window, DMSO zero. 360,000 compounds, 0.061% hits;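 active = GFP/RFP ratio change of at least 30% with cell ATP level not reduced by more than half and red fluorescence within 50% of control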
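Assay system – RFP-PRO-GFP reporter HT1080 cells · Compound dosing – single dose of 20 µM compound, 1% DMSO final · Incubation – overnight compound exposure at 37 °C · Measure – GFP/RFP fluorescence ratio · Benchmarks – DMSO wells and RFP-L50D-GFP cells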
iPSC survival up: enhancers of human iPSC single-cell survival | hiPSC single-cell survival, ATPlite luminescence; 100% = ROCK inhibitor wells, 0% = DMSO | survival enhancement, % at 20 µM | 360,000 compounds, 0.044% hits | AID 602274; in the data active = survival enhancement above about 18%;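 note: cells exposed to compounds for 16 hours before the ATP read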
TbMetRS inhib: blocks T. brucei methionyl-tRNA synthetase activity; purified T. brucei MetRS, ATP depletion, Kinase-Glo luminescence; inhibition, % at 11.9 µM; 360,000 compounds, 0.4% hits;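 active = inhibition above a per-plate cutoff of the control wells' mean inhibition plus 3 SD, cut at about 5.5% in these data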;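 note: 0% = DMSO wells median and 100% = median of wells with control inhibitor compound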
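Material – parasite MetRS enzyme · Medium – HEPES-MgCl2-KCl buffer plus DTT, spermine, BSA, pyrophosphatase · Reagent – ATP, methionine and E. coli bulk tRNA substrates · Times – 15 min enzyme-compound preincubation, 2 h reaction, 10 min detection, 25 °C · Measured by – luminescence of leftover ATP · Evaluation – percent inhibition relative to median high and low control wells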
PREPL inh cf: human PREPL inhibition, confirmation; 2,000 compounds, 67% hits; shares compounds with PREPL inhibitor; recombinant PREPL, fluorescence polarization activity probe; inhibition, % at 5.96 µM;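 note: 0% = protein with DMSO and 100% = wells lacking protein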
Starred values were filed as active, the others as inactive; / = not tested or not shown. Cut-off read from the data, not from the text of the source, unless noted: active = inhibition above about 43%; inactive = the rest.

SMILES | E coli Lon inh | PREPL inhibitor | SKN-1 block | MT1-MMP act inh | iPSC survival up | TbMetRS inhib | PREPL inh cf
O=c1c(C/C=C/c2ccccc2)c(O)ccn1Cc1ccc(Cl)cc1Cl | 0 | -4 | 18 | 0 | -1 | 5 | /
Cn1nc(-c2ccc(Cl)cc2)nc2c(=O)n(C)c(=O)nc1-2 | / | 44* | / | / | / | / | 60*
Oc1cc(Nc2ccncc2)cc2cccnc12 | -12 | 47* | 5 | 4 | -2 | 0 | 51*
Cc1ccc(C(=O)CNc2ccc(Br)cc2)cc1 | 2 | 21 | -22 | 1 | 1 | 0 | /
COc1ccc(Nc2nnc(SC(C(=O)Nc3ccc(OC)c(Cl)c3)c3ccccc3)s2)cc1 (centres undefined) | 5 | 47* | 11 | -2 | 2 | 1 | 42
CN(C)Cc1c(O)ccc2occ(C(=O)c3ccccc3)c12 | 6 | 5 | 4 | -3 | 1 | 0 | /
CCOc1ccccc1O[C@H](c1ccccc1)[C@H]1CNCCO1 | 37 | 44* | 16 | -1 | 5 | -1 | 43
Fc1ccccc1-c1nc(-c2ccccc2)no1 | -2 | -2 | 23 | -6 | -2 | -1 | /
CCOC(=O)C1CCCN(C(=O)c2oc3ccccc3c2C)CC1 (centres undefined) | -6 | / | 2 | 3 | 8 | 0 | /
CN1Cc2sc(NC(=S)NC(=O)c3ccccc3)c(C#N)c2CC1(C)C | / | 58* | / | / | / | / | 19
Cc1cc([N+](=O)[O-])ccc1NC(=O)c1cc2ccccc2o1 | -3 | 22 | -6 | 4 | -1 | -1 | /
CNC(=O)/C(C#N)=C/c1c(N2CCN(c3ccc(OC)cc3)CC2)nc2c(C)cccn2c1=O | 8 | 52* | 8 | 3 | 0 | -2 | 44*
COC(=O)C1=C(C)NC(=O)/C1=C\c1cccs1 | -6 | 1 | -11 | 0 | 8 | -1 | /
Cc1cccc(C2CC(c3ccc(F)cc3)Nc3nc(N)nn32)c1 (centres undefined) | 7 | 51* | 3 | -3 | -3 | 0 | 55*
C#CCOCCOCCOCCNc1nc(N2CCN(C(=O)[C@H](Cc3ccc(O)cc3)n3cc([C@@H](N)CC(C)C)nn3)CC2)nc(N2CCN(C(=O)[C@H](Cc3ccc(O)cc3)n3cc([C@@H](N)CC(C)C)nn3)CC2)n1 | / | 21 | / | / | / | / | /
CN(CC(=O)Nc1ccccc1Cl)C(=O)c1cccc(S(=O)(=O)N2CCN(Cc3ccccc3)CC2)c1 | 14 | 67* | 11 | 4 | 0 | -1 | 70*
O=C(Cn1c(O)c(/C=C2\C=Nc3ccc(Br)cc32)sc1=O)N1CCCC1 | -3 | 43* | -4 | 3 | 2 | 0 | 36
CC(=O)c1ccc(OCC(O)CNCc2ccc3c(c2)OCO3)cc1 (centres undefined) | 0 | 6 | -2 | 0 | 0 | 0 | /
Cc1cc(/C=C2\SC(=Nc3ccc(F)cc3)NC2=O)c(C)n1-c1ccc(S(N)(=O)=O)cc1 | -24 | 54* | -1 | -1 | 4 | 0 | 53*
COC(=O)CCC(=O)OC1(C)C(=O)C2=CN(C(CO)CO)C(c3ccc(OC)cc3)=CC2=C(Br)C1=O (centres undefined) | / | 58* | / | / | / | / | 40
C#CCOCCOCCOCCNc1nc(N2CCN(C(=O)[C@H](CCCCN)n3cc([C@@H](N)CC(C)C)nn3)CC2)nc(N2CCN(C(=O)[C@H](Cc3cc4ccccc4[nH]3)n3cc([C@@H](N)Cc4ccc(O)cc4)nn3)CC2)n1 | -2 | 49* | 7 | -1 | -1 | 0 | 52*
C[C@@H]1NC(=O)[C@H](CCC(N)=O)NC(=O)c2cc([N+](=O)[O-])cc(I)c2NCCC[C@@H](C(N)=O)NC1=O | 5 | 16 | 14 | -3 | 4 | 0 | /
CCS(=O)(=O)C1=NSC2=NC(=O)/C(=C\c3ccc(OC(=O)c4ccco4)c(OC)c3)C(=N)N21 | -29 | 53* | 6 | -34 | 0 | 0 | 77*
CCN(CC)S(=O)(=O)c1ccc(NC(=O)Cn2c(=O)sc3ccccc32)cc1 | 0 | 7 | 21 | 5 | -2 | 1 | /
O=C1N[C@@H](Cc2ccccc2)COC(=O)[C@@H](Cc2ccc(F)cc2)CC/C=C/C[C@@H]1CC(=O)N(CCO)Cc1ccccc1 | 6 | 44* | 2 | / | -2 | 0 | 43*
SMILES | E coli Lon inh | PREPL inhibitor | SKN-1 block | MT1-MMP act inh | iPSC survival up | TbMetRS inhib | PREPL inh cf
Cn1c(SCC2CCCO2)nnc1-c1ccc([N+](=O)[O-])cc1 (centres undefined) | 1 | -2 | -1 | 1 | 0 | 0 | /
CNC(=O)c1ccc(-c2sc3nc(N4CCOCC4)c4c(c3c2N)CCCC4)o1 | 0 | 48* | 8 | 0 | 3 | 0 | 32
COc1ccc2c(c1)CCc1cc(C(=O)N3CCN(c4ccc(N5CCOCC5)nn4)CC3)sc1-2 | -1 | 53* | 0 | -2 | -1 | 1 | 56*
COc1ccc(OC)c(S(=O)(=O)Nc2ccc3c(c2)C(=O)OC3)c1 | -1 | 8 | 5 | -5 | -1 | -1 | /
CC1CC(=O)c2c(cc3c(-c4c(O)cc(O)c5c(O)c6c(cc45)OC(C)CC6=O)c(O)cc(O)c3c2O)O1 (centres undefined) | 8 | 77* | 12 | -3 | -3 | 2 | 35
CN(C)c1ccc(C(CN)c2c[nH]c3ccccc23)cc1 (centres undefined) | 2 | 61* | -5 | -4 | 0 | 1 | 57*
COc1ccccc1OCc1nc(-c2cccc([N+](=O)[O-])c2)no1 | 3 | 3 | -2 | 3 | 0 | 0 | /
Cc1nnc(N/N=C/c2cccc(OCc3ccc(Cl)c(Cl)c3)c2)n1N | -9 | 73* | 5 | 8 | -2 | 0 | 65*
COc1ccc(OC)c(-c2oc3ccccc3c(=O)c2O)c1 | -8 | -5 | -4 | 5 | 7 | -1 | /
CCN(C(=O)c1ccc2c(c1)OCO2)C1CCS(=O)(=O)C1 (centres undefined) | -2 | -3 | 2 | 3 | 0 | 0 | /
O=C1C=C(c2ccccc2)CC(c2cccs2)C1n1cnc([N+](=O)[O-])c1 (centres undefined) | -10 | 48* | 19 | 3 | -3 | -1 | 45*
Cc1c(C(=O)NN)nn(-c2ccc(Cl)cc2)c(=O)c1C#N | 1 | 41 | -4 | 9 | 0 | 0 | /
CN(Cc1ccc(OC(F)F)cc1)C(=O)c1cccc(S(=O)(=O)N2CCN(c3ccccc3)CC2)c1 | -14 | / | -3 | 10 | -1 | 0 | /
